Activity calls are given as the source filed them. No cut-off for these calls is given here.
Key:
Settings in all cases: Homo sapiens
HEK293 [1] = test: Inhibition of RyR2 R4496C mutant in HEK293 cells assessed as inhibition of store overload-induced calcium release at 10 uM by fura-2 AM dye based fluorescence assay; assay type: cell-based
In short: (§1)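 HEK293 cells expressing RyR2 R4496C, loaded with fura-2 AM, were followed by single-cell Ca²⁺ imaging. Cells were perfused continuously with rising drug levels (0, 3, 10, 30 µM) without pre-incubation. Read-out was the percentage of cells showing spontaneous Ca²⁺ oscillations at each concentration.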

HEK293 [2] = test: Inhibition of RyR2 R4496C mutant in HEK293 cells assessed as inhibition of store overload-induced calcium release at 30 uM by fura-2 AM dye based fluorescence assay; assay type: cell-based; in short: as §1
HEK293 [3] = test: Inhibition of RyR2 R4496C mutant in HEK293 cells assessed as reduction of caffeine-induced calcium release at 30 uM by fura-2 AM dye based fluorescence assay; assay type: cell-based
In short: (§2)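 Fura-2 ratio imaging of single HEK293 cells expressing mutant RyR2 (R4496C), perfused with compound up to 30 µM without pre-incubation. Cytosolic Ca²⁺ level was monitored, and caffeine, a RyR2 agonist, was then added to trigger Ca²⁺ release. Amplitude of the caffeine-induced release was read from the traces.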

HEK293 [4] = test: Induction of cytosolic calcium level in HEK293 cells expressing RyR2 R4496C mutant at 30 uM by fura-2 AM dye based fluorescence assay; assay type: functional, cell-based; in short: as §2
[5] = Inhibition of RyR2 R4496C mutant-mediated store overload-induced calcium release in HEK293 cells assessed as reduction in amplitude of spontaneous calcium oscillations by fura-2 AM dye based fluorescence assay; assay type: cell-based
In short: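 Single-cell fura-2 ratio traces were recorded in R4496C RyR2-expressing HEK293 cells. Cells were perfused continuously with increasing concentrations (0, 3, 10, 30 µM) without pre-incubation. The amplitude of spontaneous Ca²⁺ oscillations was compared before and after each addition.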

## COc1ccccc1OCCNCC(O)COc1c(O)ccc2[nH]c3ccccc3c12 (stereo not given)
HEK293 [1]
  inhibition: 70%
HEK293 [2]
  inhibition: Active
HEK293 [3]
  inhibition: Active
HEK293 [4]
  Activity: Active
[5]
  IC50: 9.4 µM

## COc1cc(O)ccc1OCCNCC(O)COc1cccc2[nH]c3ccccc3c12 (stereo not given)
HEK293 [1]
  inhibition: 10%
HEK293 [2]
  inhibition: Active
HEK293 [3]
  inhibition: inactive
HEK293 [4]
  Activity: inactive
[5]
  IC50: 10.4 µM

## COc1ccc(O)cc1OCCNCC(O)COc1cccc2[nH]c3ccccc3c12 (stereo not given)
HEK293 [1]
  inhibition: 10%
HEK293 [2]
  inhibition: 80%
HEK293 [3]
  inhibition: inactive
HEK293 [4]
  Activity: inactive
[5]
  IC50: 19.4 µM

Reference: ChEMBL document CHEMBL3739269, “Suppression of store overload-induced calcium release by hydroxylated metabolites of carvedilol” (Bioorg Med Chem Lett, 2016)
